Assay outcomes: PubChem, several laboratories
In the library only some 6.4% were active in any assay of this set; here they are far more common.
EphB4 ephrin blk – blocks human EphB4 binding to ephrin-B2. P54760. EphB4 LBD / TNYL-RAW-Alexa532 peptide, fluorescence polarization. inhibition, % at 7 µM. 97,000 compounds, 0.15% hits. AID 720;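 active = inhibition above the screen-wide mean inhibition plus 3 SD, cut at about 15% in these data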
HIV Rev-RRE inh – HIV Rev-RRE protein-RNA interaction inhibition. P05866. Rev peptide-RRE RNA binding, FRET. inhibition, % at 8 µM. 97,000 compounds, 0.79% hits. AID 704;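 active = inhibition above the screen-wide mean plus 3 SD, cut at about 35% in these data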
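Material: labelled RRE RNA duplex and labelled Rev peptide / Buffer or medium: HEPES pH 7.5 salt buffer with EDTA / Compound dosing: single point, 8 µM final nominal compound concentration / Benchmarks: DMSO low control, neomycin B high control / Timing: 5 min preincubation and 15 min binding, 25 °C / Technique: FRET fluorescence readout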
PLK1 inh – blocks human PLK1 kinase activity | recombinant PLK1 kinase, TR-FRET peptide phosphorylation | inhibition, % at 10 µM | 97,000 compounds, 0.53% hits;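 active = inhibition of 50% or more in the single-concentration screen; inactive = inhibition below 50%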
PostGolgi yeast – growth inhibition of a yeast mutant, post-Golgi transport screen | post-Golgi transport phenotypic cell assay | inhibition, % at 10 µM | 98,000 compounds, 0.9% hits;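 note: yeast cells grown in 1536-well plates; yeast grown about 18 h at 30C before absorbance read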
PLK1 PBD inh – inhibitors of human Plk1 polo box domain binding. Plk1 PBD phosphopeptide binding, fluorescence polarization. P53350. AID 693. 97,000 compounds, 0.13% hits. inhibition, %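 (tested at about 20 µM)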; in the data active = inhibition above about 34%, passing the limit was not always enough
PostGolgi ctrl – growth of the yeast control strain, post-Golgi counter-screen. efflux-deficient yeast background strain, growth absorbance A615, 16 h. inhibition, % at 10 µM. 98,000 compounds, 5% hits
Hits are given with their value; - = inactive; . = not tested or not shown; [ ] = remark or other dose. Cut-off read from the data, not from the text of the source, unless noted: active = inhibition above about 30%; inactive = the rest.

SMILES	EphB4 ephrin blk	HIV Rev-RRE inh	PLK1 inh	PostGolgi yeast	PLK1 PBD inh	PostGolgi ctrl
Cc1ccc(C2c3sc(=O)[nH]c3SC3C(=O)NC(=O)C32)cc1 (centres undefined)	.	.	.	-	.	-
C=C(C)C1CC=C(CN2CCC(C(=O)OCC)CC2)CC1 (centres undefined)	-	-	-	78	-	-
O=C(Nc1ccc(Cl)cc1)OCCn1nnnc1C(c1ccccc1)N1CCOCC1 (centres undefined)	-	-	-	-	-	-
O=C(O)c1ccccc1OCCOCCOc1ccccc1C(=O)O	-	-	-	-	-	-
COc1ccc(CN(C(=O)Cc2cccs2)C(C(=O)NC2CCCC2)c2ccncc2)cc1 (centres undefined)	-	-	-	38.3	-	-
CSc1nc(N2CCOCC2)c2c3c(sc2n1)CCCC3	-	-	-	-	-	36
O=C1CC(N2CCN(c3ccc(F)cc3)CC2)C(=O)N1Cc1cccs1 (centres undefined)	-	-	-	-	-	-
CC1(C)Cc2ccccc2-c2nc(NCCCO)n(-c3ccccc3)c(=O)c21	.	.	.	-	.	-
COc1cc2c(cc1NS(=O)(=O)N1CCCCC1)oc1ccccc12	-	-	-	-	-	68
Cc1ccc(C(=O)c2ccc([N+](=O)[O-])cc2)cc1	-	-	-	-	-	-
CCOc1ccc(Oc2cc(NC(=O)c3ccco3)cc([N+](=O)[O-])c2)cc1	-	-	-	-	-	43.8
NC(=S)Nc1nc2ccccc2[nH]c1=O	-	-	-	-	-	-
COC(=O)[C@H](C)NC(=O)NC1CCN(Cc2ccccc2)CC1	-	-	-	-	-	-
CCc1ccc(N2CC(C(=O)NCc3ccco3)CC2=O)cc1 (centres undefined)	-	-	-	.	-	.
Cc1cc(C)c(Cn2cnc(-c3ccc([N+](=O)[O-])cc3)c2)c(C)c1	-	-	-	-	-	33
Cc1[nH]nc(N=CC2=C(O)CC(C)(C)CC2=O)c1-c1ccc(Cl)cc1	-	-	-	79	-	-
CC(C)(C)c1ccc(C(=O)C=[N+]=[N-])cc1	-	-	-	-	-	-
CCOC(=O)c1cc2occc2n1CC(=O)Nc1ccc(OC)cc1OC	.	.	.	-	.	-
O=C(CSc1nnnn1-c1ccccc1)N1CCc2ccccc2C1	-	-	-	-	-	-
CCOc1ccc(Cl)cc1CSc1n[nH]c(CC)n1	-	-	-	-	-	34.5
O=C(Nc1c(C(=O)O)oc2ccc(Br)cc12)c1ccccc1	-	-	51	-	-	-
Cc1nnc(NC(=O)c2sc3ccccc3c2Cl)s1	-	-	-	-	-	54
CCCCOC(=O)Nc1ccc2c(C)cc(=O)oc2c1	-	-	-	.	-	.
C=CCc1c(C)nc(SCC(=C)C)[nH]c1=O	-	-	-	-	-	-
COc1ccc(OCC(=O)NNc2c3ccccc3nc3ccccc23)cc1	-	-	-	-	-	-
SMILES	EphB4 ephrin blk	HIV Rev-RRE inh	PLK1 inh	PostGolgi yeast	PLK1 PBD inh	PostGolgi ctrl
COc1cc(C2C(C#N)=C(N)Oc3cc(N(C)C)ccc32)cc2c1OCO2 (centres undefined)	-	92.3[fluorescence artefact?]	-	-	-	-
CC(=O)c1cc(NC(=O)c2cccc(C(F)(F)F)c2)c(=O)oc1/C=C/N(C)C	-	127[fluorescence artefact?]	-	-	-	-
c1ccc(-c2nnc(SCc3nc4ccccc4[nH]3)n2Cc2ccco2)cc1	-	-	-	-	-	-
O=S(=O)(NCCn1ccc2ccccc21)c1ccccc1	-	-	-	-	-	-
Cc1ccc(Cn2c(SCC(C)C)nc3c2c(=O)n(C)c(=O)n3C)cc1	-	-	-	34.5	-	-
Cc1ccc(-n2ncc3c(=O)n(CC(=O)N4CCCCCC4)cnc32)cc1	16	-	-	-	-	-
O=C(N/C(=C\c1ccc(Br)cc1)c1nc2ccccc2[nH]1)c1ccco1	-	-	-	-	-	-
O=C(CSc1ncc(-c2ccc(F)cc2)n1Cc1ccco1)Nc1ccc2c(c1)OCO2	-	-	-	-	-	31
CC(C)C1Cc2c(sc3c2c(=O)n(Cc2ccccc2)c2nncn32)CO1 (centres undefined)	-	-	-	-	-	42.8
